Among the data in ChEMBL document CHEMBL3872205, “Design, synthesis and evaluation of novel potent angiotensin II receptor 1 antagonists” (Eur J Med Chem, 2016) are IC50, Ki and Activity values, retold here.

By IC50 is commonly meant the concentration at which inhibition is half-maximal. One may read the Ki as a measure of affinity in units of concentration, obtained from inhibition or displacement.

SMILES strings stand for the structures. Calls of active or inactive are those of the source. The rule behind the calls is not given here.

The nature of assay [1]: Displacement of 125I-Ang2 from AT1 receptor in SPF Sprague-Dawley rat vascular smooth muscle cell membranes after 150 mins by gamma counting method. Summed up: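 Primary aortic VSMCs from SPF Sprague-Dawley rats, obtained by explant culture in DMEM/10% FBS and identified by SM α-actin staining; passages 3–6. Whole cells (10^6/well) incubated with 125I-Ang II (diluted to 0.2 nM) and compound at final 10^-12–10^-6 M, 4 °C for 150 min. Washed, lysed in 0.1 M NaOH, γ-counted. IC50 from nonlinear fit of competition curves.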
In general terms: Displacement assays read how much labelled ligand stays bound in the presence of the test substance.

The test system of assay [2] is Rattus norvegicus. The assay is described as follows: Antihypertensive activity in spontaneous hypertensive rat model assessed as reduction in mean blood pressure at 15 mg/kg, po measured up to 24 hrs. The format is functional, organism-based. Summed up:
(§1)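 Male SHRs (250 ± 20 g) were randomized, 6 per group. Compound was suspended in 0.5% sodium carboxymethyl cellulose and given orally; vehicle-only negative control. Mean blood pressure was calculated as (SBP − DBP)/3 + DBP from systolic and diastolic readings over the time course. Data are mean ± SD, with p < 0.05 taken as significant.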

For assay [3], the system named is Rattus norvegicus. The assay is described as follows: Antihypertensive activity in spontaneous hypertensive rat model assessed as reduction in mean blood pressure at 15 mg/kg, po after 12 hrs. In kind it is functional, organism-based. The gist of the method:
as §1

The subject of assay [4] is Rattus norvegicus. Put plainly: Antihypertensive activity in spontaneous hypertensive rat model assessed as reduction in mean blood pressure at 15 mg/kg, po after 3 hrs. In kind it is functional. The gist of the method: as §1

In assay [1], `CCCC1=NC2(CCCC2)C(=O)N1Cc1ccc2c(ccn2-c2ccccc2-c2nnn[nH]2)c1` gave an IC50 of 7.04 nM and an inhibition constant Ki of 5.07 nM. Besides, the outcome in assay [2] was Active.

Consider `CCCCC1=NC2(CCCC2)C(=O)N1Cc1ccc(-c2ccccc2-c2nnn[nH]2)cc1` [IRBESARTAN], for which, in assay [1], the half-inhibitory concentration (IC50) was found to be 1.46 nM and the Ki amounted to 1.05 nM. In addition, in assay [2], the result was Active.

Turning to `CCCCC1=NC2(CCCC2)C(=O)N1Cc1cccc2c1ccn2-c1ccccc1-c1nnn[nH]1`, in assay [3], the outcome was Active. In assay [1], this compound registered an IC50 of 3.05 nM and a Ki of 2.21 nM. In addition, the Activity in assay [4] is recorded as 40.57 mmHg.

In assay [1], `CCCCCC1=NC2(CCCC2)C(=O)N1Cc1ccc2c(ccn2-c2ccccc2-c2nnn[nH]2)c1` had an IC50 of 5.33 nM and a Ki of 3.42 nM. Moreover, the outcome in assay [2] was Active.

Turning to `CCCCCC1=NC2(CCCC2)C(=O)N1Cc1cccc2c1ccn2-c1ccccc1-c1nnn[nH]1`, in assay [1], the IC50 is 6.15 nM and affinity was put at a Ki of 4.67 nM. In addition, in assay [2], the outcome was Active.

In assay [1], `CCCC1=NC2(CCCC2)C(=O)N1Cc1cccc2c1ccn2-c1ccccc1-c1nnn[nH]1` had an IC50 of 7.75 nM and an inhibition constant (Ki) of 5.61 nM. Besides, the result in assay [2] was Active.

For the compound `CCCCCCC1=NC2(CCCC2)C(=O)N1Cc1ccc2c(ccn2-c2ccccc2-c2nnn[nH]2)c1`, in assay [1], the IC50 was 6.15 nM and affinity was put at a Ki of 4.67 nM.
